Reference: ChEMBL document CHEMBL5325429, “Antibacterial and antibiofilm activity of permanently ionized quaternary ammonium fluoroquinolones” (Eur J Med Chem, 2023)
Structures can show the parent of a compound that is named as a salt. Activity calls are given as the source filed them. No cut-off for these calls is given here.

Key:
Pseudomonas aeruginosa [1] = assay: Antibacterial activity against Pseudomonas aeruginosa ATCC 27853 assessed as bacterial growth inhibition incubated for 24 hrs by broth microdilution assay; assay type: functional
Procedure, shortened: (§1)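 Broth microdilution per CLSI. Colonies from overnight Mueller Hinton agar were suspended in 0.9% saline, set by densitometer, and diluted in cation-adjusted MHB to 1×10^6 CFU/mL. This was mixed 1:1 with compound and incubated 24 h at 37 °C. A600 was read versus untreated control and checked visually. Screen at 50 μM; compounds with ≥80% inhibition went to MIC testing at 75–0.78 μM. […] Two independent experiments, three technical replicates each.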

Staphylococcus aureus [2] = assay: Antibacterial activity against Staphylococcus aureus ATCC 29213 assessed as bacterial growth inhibition incubated for 24 hrs by broth microdilution assay; assay type: functional; procedure, shortened: as §1
Pseudomonas aeruginosa [3] = assay: Antibiofilm activity against Pseudomonas aeruginosa ATCC 15442 assessed as reduction in biofilm formation at 25 uM incubated for 18 hrs; assay type: functional, organism-based
Procedure, shortened: (§2)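 Pre-exposure biofilm assay. Inoculum: TSA colonies grown in TSB at 37 °C, 220 rpm, to OD 0.3–0.35, then diluted 100-fold to about 10^6 CFU/mL. Culture was mixed with compound (50x DMSO stock) and shaken at 220 rpm for 18 h at 37 °C. Biofilm was read by resazurin fluorescence (ex 560/em 590) and by crystal violet A595, as % of untreated control.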

Pseudomonas aeruginosa [4] = assay: Antibiofilm activity against Pseudomonas aeruginosa ATCC 15442 assessed as reduction in biofilm formation at 100 uM incubated for 18 hrs relative to control; assay type: functional; parameters: scale not given: the % may be the effect or the level left; procedure, shortened: as §2
Pseudomonas aeruginosa [5] = assay: Antibiofilm activity against Pseudomonas aeruginosa ATCC 15442 assessed as reduction in bacterial viability at 10 to 50 uM incubated for 18 hrs; assay type: functional; conditions: dose 10-50 µM
Procedure, shortened: (§3)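 Biofilm viability by resazurin. 10^6 CFU/mL TSB culture was exposed to compound (50x DMSO stock) for 18 h at 37 °C with shaking at 220 rpm. Biofilm was washed once with PBS and stained with resazurin (1:20 in PBS) in the dark at 37 °C for about 1 h (P. aeruginosa) or about 30 min (S. aureus). Fluorescence ex 560/em 590 is given as % of untreated control.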

Pseudomonas aeruginosa [6] = assay: Antibiofilm activity against Pseudomonas aeruginosa ATCC 15442 assessed as reduction in bacterial biomass at 10 to 50 uM incubated for 18 hrs by crystal violet staining based assay; assay type: functional, organism-based; conditions: dose 10-50 µM
Procedure, shortened: (§4)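 Pre-exposure biofilm: 10^6 CFU/mL TSB culture with compound (50x DMSO stock), 18 h at 37 °C, shaken at 220 rpm. After the resazurin read, biofilms were ethanol-fixed for 15 min, dried, and stained 5 min with 100x-diluted crystal violet. After two water washes, dye was solubilised in 96% ethanol for about 1 h and read at A595. Total biomass is expressed as % of untreated control.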

Pseudomonas aeruginosa [7] = assay: Antibiofilm activity against Pseudomonas aeruginosa ATCC 15442 assessed as log 10 reduction in CFU at 200 uM incubated for 18 hrs; assay type: functional
Procedure, shortened: (§5)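 Post-exposure CFU count. Biofilms were grown 18 h at 37 °C, 220 rpm, from a 10^6 CFU/mL TSB culture. Planktonic cells were removed, then compound (50x DMSO stock) in fresh TSB was added for a further 24 h. Wells were PBS-washed, scraped into PBS, serially diluted 10-fold and spotted on agar. After 24 h incubation, spots with 3–30 colonies were counted and reported as log10 cells/mL. Two experiments on different days, two technical replicates each.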

Pseudomonas aeruginosa [8] = assay: Antibiofilm activity against Pseudomonas aeruginosa ATCC 15442 assessed as reduction in bacterial viability at 50 uM incubated for 18 hrs; assay type: functional, organism-based; procedure, shortened: as §3
[9] = Cytotoxicity against mouse BALB/3T3 clone A31 cells upto 50 uM incubated for 48 hrs by celltiter glo luminescent assay; assay type: toxicity, cell-based; conditions: balb/3t3 clone a31, 48 h
[10] = Cytotoxicity against mouse BALB/3T3 clone A31 cells assessed as viable cells at 200 uM incubated for 48 hrs by celltiter glo luminescent assay relative to control; assay type: toxicity, cell-based; conditions: read-out: Activity
[11] = Cytotoxicity against mouse BALB/3T3 clone A31 cells incubated for 48 hrs by celltiter glo luminescent assay; assay type: toxicity, cell-based
[12] = Selectivity index, ratio of CC50 for cytotoxicity against mouse BALB/3T3 clone A31 cells to MIC for antibacterial activity against Pseudomonas aeruginosa ATCC 27853 assessed as bacterial growth inhibition; assay type: toxicity, cell-based; conditions: read-out: Selectivity Index
[13] = Selectivity index, ratio of CC50 for cytotoxicity against mouse BALB/3T3 clone A31 cells to MIC for antibacterial activity against Staphylococcus aureus ATCC 29213 assessed as bacterial growth inhibition; assay type: toxicity, cell-based; conditions: read-out: Selectivity Index
Pseudomonas aeruginosa [14] = assay: Antibiofilm activity against Pseudomonas aeruginosa ATCC 15442 assessed as reduction in bacterial viability at 20 to 40 uM incubated for 18 hrs relative to control; assay type: functional; conditions: dose 20-40 µM; procedure, shortened: as §3
Pseudomonas aeruginosa [15] = assay: Antibiofilm activity against Pseudomonas aeruginosa ATCC 15442 assessed as reduction in bacterial biomass at 40 to 80 uM incubated for 18 hrs by crystal violet staining based assay relative to control; assay type: functional; parameters: scale not given: the % may be the effect or the level left; conditions: dose 40-80 µM; procedure, shortened: as §4
Staphylococcus aureus [16] = assay: Antibiofilm activity against Staphylococcus aureus assessed as inhibition of biofilm formation at 2.5 to 5 uM incubated for 18 hrs relative to control; parameters: scale not given: the % may be the effect or the level left; conditions: dose 2.5-5 µM
Pseudomonas aeruginosa [17] = assay: Antibiofilm activity against Pseudomonas aeruginosa ATCC 15442 assessed as reduction in bacterial viability at 2.5 to 320 uM incubated for 18 hrs; assay type: functional, organism-based; conditions: dose 2.5-320 µM; procedure, shortened: as §3
Pseudomonas aeruginosa [18] = assay: Antibiofilm activity against Pseudomonas aeruginosa ATCC 15442 assessed as reduction in bacterial biomass at 2.5 to 320 uM incubated for 18 hrs by crystal violet staining based assay; assay type: functional, organism-based; conditions: dose 2.5-320 µM; procedure, shortened: as §4
Pseudomonas aeruginosa [19] = assay: Antibiofilm activity against Pseudomonas aeruginosa ATCC 15442 assessed as reduction in bacterial biomass at 1 to 200 uM incubated for 18 hrs by crystal violet staining based assay; assay type: functional, organism-based; conditions: dose 1-200 µM; procedure, shortened: as §4
Pseudomonas aeruginosa [20] = assay: Antibiofilm activity against Pseudomonas aeruginosa ATCC 15442 assessed as reduction in bacterial viability at 200 uM incubated for 18 hrs; assay type: functional, organism-based; procedure, shortened: as §3
Pseudomonas aeruginosa [21] = assay: Antibiofilm activity against Pseudomonas aeruginosa ATCC 15442 assessed as reduction in biofilm formation at 5 to 25 uM incubated for 18 hrs relative to control; assay type: functional; parameters: scale not given: the % may be the effect or the level left; conditions: dose 5-25 µM; procedure, shortened: as §2
Pseudomonas aeruginosa [22] = assay: Antibiofilm activity against Pseudomonas aeruginosa ATCC 15442 assessed as reduction in bacterial viability incubated for 18 hrs; assay type: functional; procedure, shortened: as §3
Pseudomonas aeruginosa [23] = assay: Antibiofilm activity against Pseudomonas aeruginosa ATCC 15442 assessed as reduction in bacterial biomass incubated for 18 hrs by crystal violet staining based assay; assay type: functional; procedure, shortened: as §4
Staphylococcus aureus [24] = assay: Antibiofilm activity against Staphylococcus aureus ATCC 25923 assessed as reduction in bacterial biomass at 50 uM incubated for 18 hrs by crystal violet staining based assay relative to control; assay type: functional; parameters: scale not given: the % may be the effect or the level left; procedure, shortened: as §4
Staphylococcus aureus [25] = assay: Antibiofilm activity against Staphylococcus aureus ATCC 25923 assessed as reduction in bacterial biomass at 50 uM incubated for 18 hrs; assay type: functional, organism-based; procedure, shortened: as §4
Staphylococcus aureus [26] = assay: Antibiofilm activity against Staphylococcus aureus ATCC 25923 assessed as assessed as log 10 reduction in CFU at 200 uM incubated for 18 hrs; assay type: functional; procedure, shortened: as §5
Staphylococcus aureus [27] = assay: Antibiofilm activity against Staphylococcus aureus ATCC 25923 assessed as reduction in bacterial viability at 50 uM incubated for 18 hrs by resazurin staining based assay relative to control

Compound: CCn1cc(C(=O)O)c(=O)c2cnc(N3CC[N+](C)(C)CC3)nc21
- MIC (Pseudomonas aeruginosa [1]): > 50 µM
- MIC (Staphylococcus aureus [2]): > 50 µM

Compound: O=C(O)C1=Cc2ccccc2N2C[N+]3(CCCN(c4cc5c(cc4F)c(=O)c(C(=O)O)cn5C4CC4)CC3)N=C12.[Cl-] (stereo unspecified)
- MIC (Pseudomonas aeruginosa [1]): 25 µM
- MIC (Staphylococcus aureus [2]): 25 µM
- Activity (Pseudomonas aeruginosa [3]): Active
- Activity (Pseudomonas aeruginosa [4]): 80%
- Activity (Pseudomonas aeruginosa [5]): 50%
- Activity (Pseudomonas aeruginosa [6]): inactive
- Activity (Pseudomonas aeruginosa [7]): 2 log10CFU
- Activity (Pseudomonas aeruginosa [8]): Active
- Activity [9]: Non-Toxic
- viability at 48 h, 200 µM [10]: 1.55%
- CC50 at 48 h [11]: 160 µM
- selectivity ratio [12]: 6.4
- selectivity ratio [13]: 6.4

Compound: O=C(O)C1=Cc2ccccc2N2C[N+]3(CCN(c4cc5c(cc4F)c(=O)c(C(=O)O)cn5C4CC4)CC3)N=C12.[I-]
- Activity (Pseudomonas aeruginosa [14]): >90%
- Activity (Pseudomonas aeruginosa [15]): >90%
- Activity (Staphylococcus aureus [16]): >90%

Compound: CCn1cc(C(=O)O)c(=O)c2cc(F)c(N3CC[N+](C)(C)CC3)cc21
- MIC (Pseudomonas aeruginosa [1]): > 50 µM
- MIC (Staphylococcus aureus [2]): 25 µM

Compound: O=C(O)c1cn(C2CC2)c2cc(N3CCNCC3)c(F)cc2c1=O [CIPROFLOXACIN HYDROCHLORIDE]
- MIC (Pseudomonas aeruginosa [1]): 2.72 µM
- MIC (Staphylococcus aureus [2]): 1.36 µM
- Activity (Pseudomonas aeruginosa [17]): Active
- Activity (Pseudomonas aeruginosa [18]): Active
- Activity (Pseudomonas aeruginosa [19]): inactive
- Activity (Pseudomonas aeruginosa [20]): Active

Compound: CCn1cc(C(=O)O)c(=O)c2cc(F)c(N3CC[N+]4(CN5C(=N4)C(C(=O)O)=Cc4ccccc45)C(C)C3)c(F)c21.[I-] (stereo unspecified)
- Activity (Staphylococcus aureus [16]): >90%

Compound: CCn1cc(C(=O)O)c(=O)c2cc(F)c(N3CC[N+](C)(C)C(C)C3)c(F)c21 (stereo unspecified)
- MIC (Pseudomonas aeruginosa [1]): 75 µM
- MIC (Staphylococcus aureus [2]): 25 µM

Compound: CCn1cc(C(=O)O)c(=O)c2cc(F)c(N3CC[N+](C)(C)CC3)nc21
- MIC (Pseudomonas aeruginosa [1]): > 50 µM
- MIC (Staphylococcus aureus [2]): 50 µM

Compound: C[N+]1(C)CCCN(c2cc3c(cc2F)c(=O)c(C(=O)O)cn3C2CC2)CC1.[I-]
- MIC (Pseudomonas aeruginosa [1]): 6.25 µM
- MIC (Staphylococcus aureus [2]): 6.25 µM
- Activity (Pseudomonas aeruginosa [14]): >90%
- Activity (Pseudomonas aeruginosa [15]): >90%
- Activity (Pseudomonas aeruginosa [21]): >90%
- MBIC (Pseudomonas aeruginosa [22]): 25 µM
- MBIC (Pseudomonas aeruginosa [23]): 50 µM
- Activity (Pseudomonas aeruginosa [5]): 50%
- Activity (Pseudomonas aeruginosa [6]): inactive
- Activity (Pseudomonas aeruginosa [7]): 2 log10CFU
- Activity (Staphylococcus aureus [24]): 100%
- Activity (Staphylococcus aureus [25]): inactive
- Activity (Staphylococcus aureus [26]): 2 log10CFU
- Activity [9]: Non-Toxic
- viability at 48 h, 200 µM [10]: 81.7%
- CC50 at 48 h [11]: > 200 µM
- selectivity ratio [12]: > 32
- selectivity ratio [13]: > 32
- Activity (Staphylococcus aureus [16]): >90%
- Activity (Staphylococcus aureus [27]): 60%

Compound: CCn1cc(C(=O)O)c(=O)c2cc(F)c(N3CC[N+]4(CC3)CN3C(=N4)C(C(=O)O)=Cc4ccccc43)nc21.[I-]
- Activity (Pseudomonas aeruginosa [14]): >90%
- Activity (Pseudomonas aeruginosa [15]): >90%
- Activity (Staphylococcus aureus [16]): >90%

Compound: C[N+]1(C)CCN(c2cc3c(cc2F)c(=O)c(C(=O)O)cn3C2CC2)CC1.[I-]
- MIC (Pseudomonas aeruginosa [1]): 6.25 µM
- MIC (Staphylococcus aureus [2]): 6.25 µM
- Activity (Pseudomonas aeruginosa [21]): >90%
- MBIC (Pseudomonas aeruginosa [22]): 25 µM
- MBIC (Pseudomonas aeruginosa [23]): 50 µM
- Activity (Pseudomonas aeruginosa [5]): 50%
- Activity (Pseudomonas aeruginosa [6]): inactive
- Activity (Pseudomonas aeruginosa [7]): 2 log10CFU
- Activity (Staphylococcus aureus [24]): 100%
- Activity (Staphylococcus aureus [25]): inactive
- Activity (Staphylococcus aureus [26]): 2 log10CFU
- Activity [9]: Non-Toxic
- viability at 48 h, 200 µM [10]: 108%
- CC50 at 48 h [11]: > 200 µM
- selectivity ratio [12]: > 32
- selectivity ratio [13]: > 32
- Activity (Staphylococcus aureus [27]): 60%
